Where two headings read alike, the source gives them in different places. Where a SMILES comes first, the peptide text is derived from it. [ ]: non-standard residue; d: D form. The star is where a group is joined. Sta = CC(C)C[C@H](N)[C@@H](O)CC(=O)O; Isovaleryl = CC(C)CC(=O)*; CH2Cl = ClC*
Columns and labels:
[1] = tested on: HLA-I presentation of M. tuberculosis epitopes by H37Rv-eGFP-infected DCs; assay: cells; type: cell-based, human; details: for inhibition at 10 µg/mL: Homo sapiens, T-cell
[2] = tested on: DCs; assay: Toxicity of inhibitor to DCs; type: cell-based; details: human DCs
How it was run: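 Human DCs were derived from leukapheresis PBMCs. Adherent PBMCs were cultured 5 d with GM-CSF (10 ng/ml) and IL-4 (10 ng/ml) in RPMI 1640 with 10% pooled human serum, 4 mM L-glutamine and gentamicin (50 μg/ml).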

[3] = target: Purified 20S immunoproteasomes (Homo sapiens, UniProt P28062+P28065+P40306); assay: In vitro proteasome digestion of CFP10_2–21; type: biochemical; details: epoxomicin 1 μM, 20 h, 37°C
[4] = tested on: CD8^+ T cells present in PBMCs; details: PBMCs of the donor from whom the clone was derived; cited from earlier work
[5] = target: T1, TAP (Homo sapiens, UniProt Q03518+Q03519); assay: ICP47-mediated TAP inhibition, intracellular IFN-γ staining of T cell clones; type: cell-based; details: adenovirus-ICP47-transduced DCs pulsed with 0.25–1 μg/ml cognate peptides
T1 sequence (Q03518 1-748): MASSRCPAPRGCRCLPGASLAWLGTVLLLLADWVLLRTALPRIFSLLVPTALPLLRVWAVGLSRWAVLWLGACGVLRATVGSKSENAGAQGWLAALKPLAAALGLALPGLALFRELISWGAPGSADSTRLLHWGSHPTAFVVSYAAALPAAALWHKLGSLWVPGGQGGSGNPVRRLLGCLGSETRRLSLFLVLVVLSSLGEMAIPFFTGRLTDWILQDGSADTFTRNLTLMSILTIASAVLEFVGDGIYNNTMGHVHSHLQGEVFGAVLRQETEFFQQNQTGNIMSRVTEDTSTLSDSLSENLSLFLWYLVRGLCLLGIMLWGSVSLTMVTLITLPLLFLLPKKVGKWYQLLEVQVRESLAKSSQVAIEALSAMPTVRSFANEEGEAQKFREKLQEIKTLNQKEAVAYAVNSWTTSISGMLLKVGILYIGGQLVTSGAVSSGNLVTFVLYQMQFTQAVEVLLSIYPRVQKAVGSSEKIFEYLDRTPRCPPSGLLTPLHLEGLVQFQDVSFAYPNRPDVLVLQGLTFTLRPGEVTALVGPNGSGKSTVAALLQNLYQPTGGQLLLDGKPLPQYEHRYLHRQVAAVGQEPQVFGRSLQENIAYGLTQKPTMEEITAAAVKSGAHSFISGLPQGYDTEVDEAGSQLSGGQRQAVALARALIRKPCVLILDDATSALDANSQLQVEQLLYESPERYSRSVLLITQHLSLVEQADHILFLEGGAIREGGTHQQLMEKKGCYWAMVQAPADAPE
T1 sequence (Q03519 1-686): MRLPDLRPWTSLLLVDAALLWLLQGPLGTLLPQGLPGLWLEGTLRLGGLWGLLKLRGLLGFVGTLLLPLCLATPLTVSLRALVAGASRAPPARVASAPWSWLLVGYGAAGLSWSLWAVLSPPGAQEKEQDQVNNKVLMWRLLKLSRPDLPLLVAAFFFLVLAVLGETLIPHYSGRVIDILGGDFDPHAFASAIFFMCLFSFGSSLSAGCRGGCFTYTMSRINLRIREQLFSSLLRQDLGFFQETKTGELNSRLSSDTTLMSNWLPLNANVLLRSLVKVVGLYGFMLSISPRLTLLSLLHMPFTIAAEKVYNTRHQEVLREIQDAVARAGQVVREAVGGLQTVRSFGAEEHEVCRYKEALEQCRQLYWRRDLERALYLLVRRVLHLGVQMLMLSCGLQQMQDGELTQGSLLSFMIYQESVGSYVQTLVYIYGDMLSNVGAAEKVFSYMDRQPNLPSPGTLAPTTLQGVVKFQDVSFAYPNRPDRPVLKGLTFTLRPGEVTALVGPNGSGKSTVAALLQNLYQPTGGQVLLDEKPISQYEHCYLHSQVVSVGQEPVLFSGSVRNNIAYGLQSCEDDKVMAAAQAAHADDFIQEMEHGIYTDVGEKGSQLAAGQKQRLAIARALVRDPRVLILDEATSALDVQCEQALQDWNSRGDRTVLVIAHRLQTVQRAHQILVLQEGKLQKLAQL

[6] = […], AAF-CMK at highest possible nontoxic dose, data not shown
[7] = cycloheximide 10 μg/ml, […], Fig. 5

C[C@H](N)C(=O)N[C@@H](C)C(=O)N[C@@H](Cc1ccccc1)C(=O)CCl [AAF-CMK] (H-Ala-Ala-Phe-CH2Cl)
Effect on presentation of the EsxJ24–34 or CFP10_75–83 epitope [1, 6]: no effect

CO/C1=C\C(C)=C\[C@@H](C)[C@@H](O)[C@@H](C)C/C(C)=C/C=C/[C@H](OC)[C@@H]([C@@H](C)[C@@H](O)[C@H](C)[C@@]2(O)C[C@@H](O)[C@H](C)[C@@H](C(C)C)O2)OC1=O [Bafilomycin, bafilomycin]
Effect on presentation of all of the epitopes examined ([1]; […], BFA 0.1 μg/ml, bafilomycin 0.2 μM, Fig. 1): did not significantly inhibit

C[C@@H]1C[C@@H]([C@H](O)CC2CC(=O)NC(=O)C2)C(=O)[C@@H](C)C1 [Cycloheximide, cycloheximide]
inhibition at 10 µg/mL ([1]; read-out: Inhibition of presentation of epitope CFP10_2–12): > 70% | inhibition at 10 µg/mL ([1]; read-out: Inhibition of presentation of epitope EsxJ24–34): > 70% | Effect on presentation of the HLA-E–presented epitope [1, 7]: enhanced presentation | Effect on presentation of the epitope CFP10_2–9 [1, 7]: only slightly inhibited

CC[C@H](C)[C@H](NC(=O)[C@H]([C@@H](C)CC)N(C)C(C)=O)C(=O)N[C@H](C(=O)N[C@@H](CC(C)C)C(=O)[C@@]1(C)CO1)[C@@H](C)O [Epoxomicin, epoxomicin]
Highest dose that was nontoxic to DCs [2]: 10 µM | Effect on amount of CFP10_2–11 generated from CFP10_2–21 by proteasomes ([3]; IFN-γ ELISPOT and LC-MS): drastically reduced | Effect on generation of CFP10_2–12 from CFP10_2–21 by proteasomes ([3]; detectible by T cell assay but not LC-MS): enhanced the generation | Effect on presentation of CFP10_2–9 and Ag85B144–153 epitopes ([1]; epoxomicin 1–10 μM, […], Fig. 2): ablated

CCN(CC)CCCC(C)Nc1ccnc2cc(Cl)ccc12 (stereo not shown) [chloroquine]
Effect on presentation of the EsxJ24–34 or CFP10_75–83 epitope [1]: neither of these epitopes was inhibited

CC(=O)N[C@@H](CC(C)C)C(=O)N[C@@H](CC(C)C)C(=O)N[C@H](C=O)CCCNC(=N)N [leupeptin]
Effect on presentation of the EsxJ24–34 or CFP10_75–83 epitope [1, 6]: did not block

CC(C)CC(=O)N[C@H](C(=O)N[C@H](C(=O)N[C@@H](CC(C)C)[C@@H](O)CC(=O)N[C@@H](C)C(=O)N[C@@H](CC(C)C)[C@@H](O)CC(=O)O)C(C)C)C(C)C [pepstatin A] (Isovaleryl-VV[Sta]A[Sta]-OH)
Effect on presentation of the EsxJ24–34 or CFP10_75–83 epitope [1, 6]: did not block

AEMKTDAA [CFP10_2–9]
Ex Vivo Frequency of CD8+ T cells present in PBMCs specific for the indicated epitope [4]: 1/102

EMKTDAATL [CFP10_3–11]
Ex Vivo Frequency of CD8+ T cells present in PBMCs specific for the indicated epitope [4]: 1/646

ICP47: HSV-1–encoded protein, prevents peptide binding to cytosolic face of TAP; expressed from an adenovirus vector
Effect on presentation of cognate peptide to CD8+ T cell clones [5]: no effect
